According to ChEMBL document CHEMBL4043093, “2-Oxo-3, 4-dihydropyrimido[4, 5-d]pyrimidinyl derivatives as new irreversible pan fibroblast growth factor receptor (FGFR) inhibitors” (Eur J Med Chem, 2017):

Key:
[1] = target: Activin receptor type-1-like (Homo sapiens) (UniProt P37023); assay: Inhibition of wild-type human ACVRL1 (L164 to Q503 residues) expressed in Escherichia coli BL21 assessed as residual activity at 1000 nM after 30 mins by Kinomescan method relative to control
Outline: (§1)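 Single-point screen at a fixed 1 µM, run within a 456-kinase DiscoveRx KINOMEscan panel. Each kinase's read-out is Percent Control, i.e. signal relative to a control without compound. Hits were scored by a Percent Control < 35 cut-off, and an S(35) selectivity score was calculated across the non-mutant kinases.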

[2] = target: Calcium/calmodulin-dependent protein kinase kinase 1 (Homo sapiens) (UniProt Q8N5S9); assay: Inhibition of wild-type human partial length CAMKK1 (R65 to E414 residues) expressed in Escherichia coli BL21 assessed as residual activity at 1000 nM after 30 mins by Kinomescan method relative to control
[3] = target: Cyclin-dependent kinase-like 5 (Homo sapiens) (UniProt O76039); assay: Inhibition of wild-type human partial length CDKL5 (M1 to S337 residues) expressed in HEK293 cells assessed as residual activity at 1000 nM after 30 mins by Kinomescan method relative to control; type: cell-based
[4] = target: Casein kinase II subunit alpha (Homo sapiens) (UniProt P68400); assay: Inhibition of wild-type human full length CSNK2A1 (M1 to Q391 residues) expressed in HEK293 cells assessed as residual activity at 1000 nM after 30 mins by Kinomescan method relative to control; type: cell-based; outline: as §1
[5] = target: Epithelial discoidin domain-containing receptor 1 (Homo sapiens) (UniProt Q08345); assay: Inhibition of wild-type human partial length DDR1 (R565 to V876 residues) expressed in Escherichia coli BL21 assessed as residual activity at 1000 nM after 30 mins by Kinomescan method relative to control
[6] = target: Receptor-type tyrosine-protein kinase FLT3 (Homo sapiens) (UniProt P36888); assay: Inhibition of wild-type human partial length autoinhibited FLT3 (H564 to Y969 residues) expressed in HEK293 cells assessed as residual activity at 1000 nM after 30 mins by Kinomescan method relative to control; type: cell-based
[7] = target: Vascular endothelial growth factor receptor 3 (Homo sapiens) (UniProt P35916); assay: Inhibition of wild-type human partial length FLT4 (E821 to E1196 residues) expressed in Escherichia coli BL21 assessed as residual activity at 1000 nM after 30 mins by Kinomescan method relative to control
[8] = target: Glycogen synthase kinase-3 beta (Homo sapiens) (UniProt P49841); assay: Inhibition of wild-type human full length GSK3B (M1 to T433 residues) expressed in HEK293 cells assessed as residual activity at 1000 nM after 30 mins by Kinomescan method relative to control; type: cell-based
Outline: (§2)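 Single-concentration screen at 1 µM across a 456-kinase KINOMEscan panel. The read-out is Percent Control for each kinase.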

[9] = target: Mast/stem cell growth factor receptor Kit (Homo sapiens) (UniProt P10721); assay: Inhibition of wild-type human partial length autoinhibited KIT (Y545 to D952 residues) expressed in HEK293 cells assessed as residual activity at 1000 nM after 30 mins by Kinomescan method relative to control; type: cell-based
[10] = target: Dual specificity mitogen-activated protein kinase kinase 7 (Homo sapiens) (UniProt O14733); assay: Inhibition of wild-type human full length MKK7 (M1 to R419 residues) expressed in HEK293 cells assessed as residual activity at 1000 nM after 30 mins by Kinomescan method relative to control; type: cell-based; outline: as §2
[11] = target: MAP kinase-interacting serine/threonine-protein kinase 2 (Homo sapiens) (UniProt Q9HBH9); assay: Inhibition of wild-type human partial length MKNK2 (G63 to S388 residues) expressed in HEK293 cells assessed as residual activity at 1000 nM after 30 mins by Kinomescan method relative to control; type: cell-based
[12] = target: Serine/threonine-protein kinase 4 (Homo sapiens) (UniProt Q13043); assay: Inhibition of wild-type human full length MST1 (M1 to F487 residues) expressed in Escherichia coli BL21 assessed as residual activity at 1000 nM after 30 mins by Kinomescan method relative to control; outline: as §2
[13] = target: Serine/threonine-protein kinase 26 (Homo sapiens) (UniProt Q9P289); assay: Inhibition of wild-type human full length MST4 (M1 to P416 residues) expressed in HEK293 cells assessed as residual activity at 1000 nM after 30 mins by Kinomescan method relative to control; type: cell-based; outline: as §2
[14] = target: Serine/threonine-protein kinase NIM1 (Homo sapiens) (UniProt Q8IY84); assay: Inhibition of wild-type human partial length NIM1 (Q44 to N355 residues) expressed in HEK293 cells assessed as residual activity at 1000 nM after 30 mins by Kinomescan method relative to control; type: cell-based
[15] = target: PDGFRB (platelet-derived growth factor receptor beta) (Homo sapiens, UniProt P09619); assay: Inhibition of wild-type human partial length PDGFRB (V582 to Y1009 residues) expressed in Escherichia coli BL21 assessed as residual activity at 1000 nM after 30 mins by Kinomescan method relative to control; details: read-out: Activity
[16] = target: cAMP-dependent protein kinase catalytic subunit alpha (Homo sapiens) (UniProt P17612); assay: Inhibition of wild-type human partial length PKAC-alpha (G10 to F351 residues) expressed in Escherichia coli BL21 assessed as residual activity at 1000 nM after 30 mins by Kinomescan method relative to control
[17] = target: Proto-oncogene tyrosine-protein kinase Src (Homo sapiens) (UniProt P12931); assay: Inhibition of wild-type human partial length SRC (L240 to L536 residues) expressed in Escherichia coli BL21 assessed as residual activity at 1000 nM after 30 mins by Kinomescan method relative to control
[18] = target: Serine/threonine-protein kinase TNNI3K (Homo sapiens) (UniProt Q59H18); assay: Inhibition of wild-type human full length TNNI3K (M1 to S835 residues) expressed in Escherichia coli BL21 assessed as residual activity at 1000 nM after 30 mins by Kinomescan method relative to control
[19] = target: Tyrosine-protein kinase receptor TYRO3 (Homo sapiens) (UniProt Q06418); assay: Inhibition of wild-type human partial length TYRO3 (S497 to T814 residues) expressed in Escherichia coli BL21 assessed as residual activity at 1000 nM after 30 mins by Kinomescan method relative to control
[20] = target: Serine/threonine-protein kinase VRK2 (Homo sapiens) (UniProt Q86Y07); assay: Inhibition of wild-type human partial length VRK2 (M1 to T336 residues) expressed in HEK293 cells assessed as residual activity at 1000 nM after 30 mins by Kinomescan method relative to control; type: cell-based
[21] = target: Serine/threonine-protein kinase 25 (Homo sapiens) (UniProt O00506); assay: Inhibition of wild-type human partial length YSK1 (V14 to H295 residues) expressed in Escherichia coli BL21 assessed as residual activity at 1000 nM after 30 mins by Kinomescan method relative to control
Serine/threonine-protein kinase 25 (Homo sapiens), sequence (O00506 whole entry, looked up, the tested form may be a part): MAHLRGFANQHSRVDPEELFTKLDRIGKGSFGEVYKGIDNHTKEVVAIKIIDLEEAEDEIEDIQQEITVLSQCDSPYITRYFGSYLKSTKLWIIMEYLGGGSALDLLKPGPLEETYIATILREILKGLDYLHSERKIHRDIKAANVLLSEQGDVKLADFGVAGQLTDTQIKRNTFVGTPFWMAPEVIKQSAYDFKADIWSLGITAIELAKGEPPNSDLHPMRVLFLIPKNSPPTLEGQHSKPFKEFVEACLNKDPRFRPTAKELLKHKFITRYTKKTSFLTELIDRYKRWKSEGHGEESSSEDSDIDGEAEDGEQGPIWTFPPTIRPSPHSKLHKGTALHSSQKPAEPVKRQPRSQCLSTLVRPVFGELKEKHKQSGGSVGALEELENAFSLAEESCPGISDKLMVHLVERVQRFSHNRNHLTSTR

Serine/threonine-protein kinase 26 (Homo sapiens), sequence (Q9P289 2-416 limits assumed): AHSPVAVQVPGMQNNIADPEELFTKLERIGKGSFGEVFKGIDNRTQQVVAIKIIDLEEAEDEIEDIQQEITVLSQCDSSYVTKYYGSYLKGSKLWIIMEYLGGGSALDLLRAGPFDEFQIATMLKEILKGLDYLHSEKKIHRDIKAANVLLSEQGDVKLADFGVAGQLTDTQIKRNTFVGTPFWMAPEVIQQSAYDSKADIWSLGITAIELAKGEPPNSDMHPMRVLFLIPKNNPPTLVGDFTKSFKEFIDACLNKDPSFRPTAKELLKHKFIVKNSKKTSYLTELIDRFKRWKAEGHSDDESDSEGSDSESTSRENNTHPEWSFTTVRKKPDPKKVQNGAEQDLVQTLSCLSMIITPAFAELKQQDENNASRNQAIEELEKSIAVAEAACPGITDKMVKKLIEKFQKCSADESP
Calcium/calmodulin-dependent protein kinase kinase 1 (Homo sapiens), sequence (Q8N5S9 whole entry, looked up, the tested form may be a part): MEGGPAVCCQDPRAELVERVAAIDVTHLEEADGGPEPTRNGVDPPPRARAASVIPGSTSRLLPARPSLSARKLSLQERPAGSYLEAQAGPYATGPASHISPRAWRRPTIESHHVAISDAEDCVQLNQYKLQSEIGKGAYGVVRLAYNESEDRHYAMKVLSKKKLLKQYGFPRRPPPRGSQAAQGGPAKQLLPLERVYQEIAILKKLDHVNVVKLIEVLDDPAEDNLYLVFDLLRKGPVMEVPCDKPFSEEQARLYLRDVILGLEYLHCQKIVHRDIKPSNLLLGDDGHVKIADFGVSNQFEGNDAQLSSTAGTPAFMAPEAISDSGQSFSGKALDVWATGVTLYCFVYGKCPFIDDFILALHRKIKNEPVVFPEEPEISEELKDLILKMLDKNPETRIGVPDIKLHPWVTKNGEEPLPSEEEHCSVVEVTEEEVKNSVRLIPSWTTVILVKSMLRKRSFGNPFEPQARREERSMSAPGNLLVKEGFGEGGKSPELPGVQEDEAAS
Serine/threonine-protein kinase VRK2 (Homo sapiens), sequence (Q86Y07 whole entry, the tested form may be a part): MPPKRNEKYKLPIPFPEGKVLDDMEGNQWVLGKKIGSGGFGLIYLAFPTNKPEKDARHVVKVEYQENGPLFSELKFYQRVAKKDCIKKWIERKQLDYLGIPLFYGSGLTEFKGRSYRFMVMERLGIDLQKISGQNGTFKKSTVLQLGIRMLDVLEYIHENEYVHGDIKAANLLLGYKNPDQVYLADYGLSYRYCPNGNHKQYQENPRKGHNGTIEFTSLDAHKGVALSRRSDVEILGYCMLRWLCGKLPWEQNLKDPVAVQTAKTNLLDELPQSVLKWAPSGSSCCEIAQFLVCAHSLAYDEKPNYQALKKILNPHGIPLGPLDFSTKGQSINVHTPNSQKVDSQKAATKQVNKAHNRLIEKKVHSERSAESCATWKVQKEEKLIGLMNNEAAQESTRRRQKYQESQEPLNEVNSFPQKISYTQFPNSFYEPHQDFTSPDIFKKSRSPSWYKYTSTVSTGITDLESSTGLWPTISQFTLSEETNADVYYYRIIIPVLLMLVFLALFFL
Tyrosine-protein kinase receptor TYRO3 (Homo sapiens), sequence (Q06418 whole entry, the tested form may be a part): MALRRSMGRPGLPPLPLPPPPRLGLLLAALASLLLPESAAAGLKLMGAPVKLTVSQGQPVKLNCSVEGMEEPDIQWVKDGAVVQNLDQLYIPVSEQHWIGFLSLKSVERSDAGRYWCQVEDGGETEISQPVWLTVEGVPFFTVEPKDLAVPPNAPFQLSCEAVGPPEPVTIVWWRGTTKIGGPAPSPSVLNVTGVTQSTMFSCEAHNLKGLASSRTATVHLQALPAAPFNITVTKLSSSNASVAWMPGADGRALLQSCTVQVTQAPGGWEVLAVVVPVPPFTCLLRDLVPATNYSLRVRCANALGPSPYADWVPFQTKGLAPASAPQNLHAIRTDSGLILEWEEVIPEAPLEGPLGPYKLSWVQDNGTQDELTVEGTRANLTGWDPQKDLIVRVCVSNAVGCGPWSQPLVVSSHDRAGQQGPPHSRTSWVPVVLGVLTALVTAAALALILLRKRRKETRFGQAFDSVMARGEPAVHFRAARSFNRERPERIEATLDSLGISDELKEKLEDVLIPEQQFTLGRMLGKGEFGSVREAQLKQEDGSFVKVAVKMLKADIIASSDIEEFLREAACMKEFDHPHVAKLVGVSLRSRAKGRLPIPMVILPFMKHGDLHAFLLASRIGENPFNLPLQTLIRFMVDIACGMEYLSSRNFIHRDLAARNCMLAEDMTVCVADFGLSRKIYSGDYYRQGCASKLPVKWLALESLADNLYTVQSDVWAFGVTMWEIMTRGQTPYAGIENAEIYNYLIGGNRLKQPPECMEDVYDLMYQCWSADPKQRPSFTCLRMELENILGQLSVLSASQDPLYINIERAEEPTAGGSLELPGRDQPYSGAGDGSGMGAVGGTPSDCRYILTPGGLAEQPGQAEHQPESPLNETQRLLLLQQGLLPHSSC
PDGFRB (platelet-derived growth factor receptor beta), sequence (P09619 whole entry, the tested form may be a part): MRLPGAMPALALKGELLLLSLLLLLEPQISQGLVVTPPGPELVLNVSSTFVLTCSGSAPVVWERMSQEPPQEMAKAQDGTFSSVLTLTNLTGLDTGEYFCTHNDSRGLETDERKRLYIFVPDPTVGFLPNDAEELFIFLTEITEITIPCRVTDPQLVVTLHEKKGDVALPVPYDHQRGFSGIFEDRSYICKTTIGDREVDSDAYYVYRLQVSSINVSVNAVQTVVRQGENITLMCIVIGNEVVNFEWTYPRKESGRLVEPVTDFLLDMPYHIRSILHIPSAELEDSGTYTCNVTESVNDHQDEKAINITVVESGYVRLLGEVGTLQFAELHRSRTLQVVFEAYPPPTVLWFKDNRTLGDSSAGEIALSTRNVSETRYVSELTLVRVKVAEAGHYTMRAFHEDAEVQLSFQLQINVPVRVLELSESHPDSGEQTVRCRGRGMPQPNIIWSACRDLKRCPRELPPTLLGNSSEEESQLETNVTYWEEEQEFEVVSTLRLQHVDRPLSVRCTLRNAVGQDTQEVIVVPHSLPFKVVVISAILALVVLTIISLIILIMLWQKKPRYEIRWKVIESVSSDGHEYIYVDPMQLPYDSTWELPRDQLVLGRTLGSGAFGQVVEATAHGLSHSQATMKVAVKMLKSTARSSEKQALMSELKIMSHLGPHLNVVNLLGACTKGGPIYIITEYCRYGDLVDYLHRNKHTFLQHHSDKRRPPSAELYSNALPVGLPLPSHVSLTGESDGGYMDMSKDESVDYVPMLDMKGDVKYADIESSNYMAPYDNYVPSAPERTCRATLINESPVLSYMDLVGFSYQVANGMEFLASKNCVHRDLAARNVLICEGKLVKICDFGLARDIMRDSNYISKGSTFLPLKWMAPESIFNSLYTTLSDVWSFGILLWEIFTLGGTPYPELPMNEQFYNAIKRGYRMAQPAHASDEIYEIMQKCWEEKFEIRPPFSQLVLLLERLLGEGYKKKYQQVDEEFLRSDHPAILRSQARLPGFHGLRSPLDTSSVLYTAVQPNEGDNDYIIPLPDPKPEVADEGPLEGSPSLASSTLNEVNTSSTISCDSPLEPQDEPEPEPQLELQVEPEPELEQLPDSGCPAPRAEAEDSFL
Cyclin-dependent kinase-like 5 (Homo sapiens), sequence (O76039 whole entry, the tested form may be a part): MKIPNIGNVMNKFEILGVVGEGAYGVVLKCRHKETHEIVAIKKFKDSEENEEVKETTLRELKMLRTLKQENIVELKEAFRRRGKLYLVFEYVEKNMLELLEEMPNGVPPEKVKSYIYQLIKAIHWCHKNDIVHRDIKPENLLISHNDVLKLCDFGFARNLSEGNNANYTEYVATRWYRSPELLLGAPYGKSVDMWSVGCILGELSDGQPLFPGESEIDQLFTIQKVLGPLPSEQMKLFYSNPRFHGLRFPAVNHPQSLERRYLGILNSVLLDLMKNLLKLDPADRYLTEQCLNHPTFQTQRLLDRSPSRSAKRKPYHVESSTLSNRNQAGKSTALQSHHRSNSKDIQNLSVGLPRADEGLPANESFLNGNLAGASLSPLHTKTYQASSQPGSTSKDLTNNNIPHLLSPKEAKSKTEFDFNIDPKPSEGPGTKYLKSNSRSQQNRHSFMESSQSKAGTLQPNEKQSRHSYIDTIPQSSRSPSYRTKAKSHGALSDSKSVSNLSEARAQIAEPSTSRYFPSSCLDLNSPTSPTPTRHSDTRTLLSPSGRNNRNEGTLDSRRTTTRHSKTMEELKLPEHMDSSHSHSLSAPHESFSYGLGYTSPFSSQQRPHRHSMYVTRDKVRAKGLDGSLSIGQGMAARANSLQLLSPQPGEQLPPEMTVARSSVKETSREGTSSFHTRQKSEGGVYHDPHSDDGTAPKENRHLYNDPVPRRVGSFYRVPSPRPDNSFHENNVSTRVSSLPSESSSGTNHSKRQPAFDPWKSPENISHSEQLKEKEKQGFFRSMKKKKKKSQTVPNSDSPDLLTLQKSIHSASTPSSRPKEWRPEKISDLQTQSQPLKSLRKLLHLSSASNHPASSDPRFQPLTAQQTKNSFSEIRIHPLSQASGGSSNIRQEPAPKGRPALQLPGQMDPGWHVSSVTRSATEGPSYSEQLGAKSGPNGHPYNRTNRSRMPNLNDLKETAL

COc1cc(OC)c(Cl)c(N2Cc3cnc(Nc4ccc(F)cc4)nc3N(C3CCN(C(=O)/C=C/CN(C)C)CC3)C2=O)c1Cl
Activity [1]: 100% | Activity [2]: 93% | Activity [3]: 100% | Activity [4]: 100% | Activity [5]: 7% | Activity [6]: 100% | Activity [7]: 2.7% | Activity [8]: 100% | Activity [9]: 90% | Activity [10]: 100% | Activity [11]: 86% | Activity [12]: 81% | Activity [13]: 69% | Activity [14]: 100% | activity at 0.5 h, 1 µM [15]: 1.5% | Activity [16]: 100% | Activity [17]: 11% | Activity [18]: 100% | Activity [19]: 57% | Activity [20]: 100% | Activity [21]: 97%
